Format in all cases: functional
Test [1] deals with Ostrinia furnacalis. The experiment in a line: Antifeedant activity against fifth-instar larval stage of Ostrinia furnacalis (Asian corn borer) assessed as feeding deterrence index at 500 mg/kg after 24 hr by diet-choice assay. An outline of the steps:
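Newly moulted fifth-instar larvae offered artificial diet with compound added (dissolved in acetone, mixed into diet ingredients before preparation) at 500 mg/kg versus solvent-only control diet. Five replicates of 10 larvae. After 24 h, deterrency index (%) = [(C − T)/(C + T)] × 100, where C and T are amounts of control and treated diet eaten.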

Test [2] deals with Ostrinia furnacalis. The experiment in a line: Antifeedant activity against fifth-instar larval stage of Ostrinia furnacalis (Asian corn borer) assessed as larval weight gain at 5 mg/kg after 5 days by diet-choice assay (reference value: 43.3 +/- 20.8 mg).
Test [3] has as its system Ostrinia furnacalis. The test is described as follows: Antifeedant activity against fifth-instar larval stage of Ostrinia furnacalis (Asian corn borer) assessed as larval weight gain at 20 mg/kg after 5 days by diet-choice assay (reference value: 43.3 +/- 20.8 mg).
The test system of test [4] is Ostrinia furnacalis. The experiment in a line: Antifeedant activity against fifth-instar larval stage of Ostrinia furnacalis (Asian corn borer) assessed as larval weight gain at 10 mg/kg after 5 days by diet-choice assay (reference value: 43.3 +/- 20.8 mg).

Take `CC(C)(C)n1ncc(OCc2nnc(-c3ccccc3F)o2)c(Cl)c1=O`: the FDI in the test with Ostrinia furnacalis [1] was 41.34%.
Still for that read-out and setting: with `CC(C)(C)n1ncc(OCc2nnc(-c3cc(F)c(Cl)cc3Cl)o2)c(Cl)c1=O` the figure was 35.16%.
Regarding `CC(C)(C)n1ncc(OCc2nnc(-c3ccccc3)o2)c(Cl)c1=O`, in the test with Ostrinia furnacalis [1], the FDI is reported as 57.61%. Also, the Activity in the test with Ostrinia furnacalis [2] was 42.3 mg; in the test with Ostrinia furnacalis [3], 6.6 mg; in the test with Ostrinia furnacalis [4], 16.2 mg.
In the case of `Cc1ccc(-c2nnc(COc3cnn(C(C)(C)C)c(=O)c3Cl)o2)cc1`, the FDI in the test with Ostrinia furnacalis [1] is 4.28%.
Same read-out and setting: with `CC(C)(C)n1ncc(OCc2nnc(-c3ccc(F)cc3)o2)c(Cl)c1=O` the figure was 51.08%; with `CCc1ccc(-c2nnc(COc3cnn(C(C)(C)C)c(=O)c3Cl)o2)cc1`, 40.18%.
On the same count and under the same terms, with `CC(C)(C)n1ncc(OCc2nnc(-c3ccc(Cl)cc3)o2)c(Cl)c1=O` the figure was 46.73%; with `COc1ccc(-c2nnc(COc3cnn(C(C)(C)C)c(=O)c3Cl)o2)cc1`, 38.45%.
Take `CC(C)(C)n1ncc(OCc2nnc(-c3cccc(F)c3)o2)c(Cl)c1=O`: the FDI with Ostrinia furnacalis [1] stood at 51.67%. Further, the Activity came out at 38.4 mg in the test on Ostrinia furnacalis [2], 8.7 mg with Ostrinia furnacalis [3] and 22.6 mg with Ostrinia furnacalis [4].
In the case of `C/C=C(\C)C(=O)O[C@H]1C[C@@H](OC(C)=O)[C@@]2(C(=O)OC)CO[C@H]3[C@@H](O)[C@@](C)([C@]45O[C@@]4(C)[C@@H]4C[C@H]5O[C@@H]5OC=C[C@@]54O)[C@H]4[C@]1(CO[C@]4(O)C(=O)OC)[C@@H]32` [AZADIRACHTIN A], in the test with Ostrinia furnacalis [1], the FDI was determined as 59.9%. Besides, the Activity with Ostrinia furnacalis [2] is 22 mg; with Ostrinia furnacalis [3], 1.2 mg; in the test with Ostrinia furnacalis [4], 7.8 mg.
